In ChEMBL document CHEMBL3808334, “Synthesis and in vitro evaluation of novel triazine analogues as anticancer agents and their interaction studies with bovine serum albumin” (Eur J Med Chem, 2016):

What was measured:
Type in all cases: functional
[1] = tested on: SN12C; assay: Growth inhibition of human SN12C cells assessed as cell growth at 10^-6 M incubated for 48 hrs by sulforhodamine B assay; settings: read-out: Activity
[2] = Growth inhibition of human DU145 cells assessed as cell growth at 10^-4 M incubated for 48 hrs by sulforhodamine B assay; settings: DU-145, 48 h, read-out: Activity
Outline: (§1)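 Cells seeded at 5,000–40,000/well according to doubling time and preincubated 24 h at 37 °C, 5% CO2. Time-zero plates were TCA-fixed. DMSO concentrate was diluted in medium with 50 µg/ml gentamicin to give five concentrations (10-fold or ½ log steps), then exposed 48 h. Cells were TCA-fixed, stained with 0.4% SRB and read at 515 nm. Percent growth was taken against time-zero and control; GI50, TGI and LC50 derived.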

[3] = Growth inhibition of human HOP62 cells assessed as cell growth at 10^-8 M incubated for 48 hrs by sulforhodamine B assay; settings: HOP-62, 48 h, read-out: Activity
[4] = Growth inhibition of human IGROV1 cells assessed as cell growth at 10 uM incubated for 48 hrs by sulforhodamine B assay; settings: IGROV-1, 48 h, read-out: Activity
[5] = Growth inhibition of human OVCAR3 cells assessed as cell growth at 10 uM incubated for 48 hrs by sulforhodamine B assay; settings: OVCAR-3, 48 h, read-out: Activity
[6] = tested on: EKVX; assay: Growth inhibition of human EKVX cells assessed as cell growth at 10^-8 M incubated for 48 hrs by sulforhodamine B assay; settings: read-out: Activity; outline: as §1
[7] = Growth inhibition of human SNB75 cells incubated for 48 hrs by sulforhodamine B assay; settings: SNB-75, 48 h
Outline: (§2)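 Cells were plated at 5,000–40,000 per well according to doubling time and preincubated 24 h at 37 °C in 5% CO2; time-zero plates were then TCA-fixed. Five concentrations (10-fold or ½-log dilutions, DMSO stock) were incubated 48 h. Cells were TCA-fixed, stained with 0.4% SRB and read at 515 nm. GI50 was taken where [(Ti−Tz)/(C−Tz)]×100 = 50.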

[8] = tested on: M14; assay: Growth inhibition of human M14 cells incubated for 48 hrs by sulforhodamine B assay; settings: M14, 48 h; outline: as §2
[9] = tested on: KM12; assay: Growth inhibition of human KM12 cells assessed as cell growth at 10^-8 M incubated for 48 hrs by sulforhodamine B assay; settings: KM12, 48 h, read-out: Activity
[10] = Growth inhibition of human HCC2998 cells assessed as cell growth at 10^-4 M incubated for 48 hrs by sulforhodamine B assay; settings: HCC 2998, 48 h, read-out: Activity
[11] = Growth inhibition of human HCT15 cells assessed as cell growth at 10^-7 M incubated for 48 hrs by sulforhodamine B assay; settings: HCT-15, 48 h, read-out: Activity; outline: as §1
[12] = Growth inhibition of human SNB75 cells assessed as cell growth at 10^-4 M incubated for 48 hrs by sulforhodamine B assay; settings: SNB-75, 48 h, read-out: Activity
[13] = Growth inhibition of human OVCAR5 cells assessed as cell growth at 10^-6 M incubated for 48 hrs by sulforhodamine B assay; settings: OVCAR-5, 48 h, read-out: Activity
[14] = tested on: SK-MEL-28; assay: Growth inhibition of human SK-MEL-28 cells assessed as cell growth at 10^-6 M incubated for 48 hrs by sulforhodamine B assay; settings: SK-MEL-28, 48 h, read-out: Activity
[15] = Growth inhibition of human UACC62 cells assessed as cell growth at 10^-4 M incubated for 48 hrs by sulforhodamine B assay; settings: UACC-62, 48 h, read-out: Activity
[16] = tested on: NCI-H226; assay: Growth inhibition of human NCI-H226 cells assessed as cell growth at 10^-6 M incubated for 48 hrs by sulforhodamine B assay; settings: NCI-H226, 48 h, read-out: Activity
[17] = Growth inhibition of human SF539 cells assessed as cell growth at 10^-7 M incubated for 48 hrs by sulforhodamine B assay; settings: SF-539, 48 h, read-out: Activity
[18] = tested on: Malme-3M; assay: Growth inhibition of human MALME-3M cells assessed as cell growth at 10^-8 M incubated for 48 hrs by sulforhodamine B assay; settings: read-out: Activity
[19] = Growth inhibition of human PC3 cells assessed as cell growth at 10^-6 M incubated for 48 hrs by sulforhodamine B assay; settings: PC-3, 48 h, read-out: Activity
[20] = tested on: MDA-MB-468; assay: Growth inhibition of human MDA-MB-468 cells incubated for 48 hrs by sulforhodamine B assay; settings: MDA-MB-468, 48 h; outline: as §2
[21] = tested on: SK-MEL-28; assay: Growth inhibition of human SK-MEL-28 cells assessed as cell growth at 10^-7 M incubated for 48 hrs by sulforhodamine B assay; settings: SK-MEL-28, 48 h, read-out: Activity
[22] = tested on: NCI-H522; assay: Growth inhibition of human NCI-H522 cells incubated for 48 hrs by sulforhodamine B assay; settings: NCI-H522, 48 h; outline: as §2
[23] = Growth inhibition of human TK10 cells assessed as cell growth at 10^-5 M incubated for 48 hrs by sulforhodamine B assay; settings: TK-10, 48 h, read-out: Activity
[24] = Growth inhibition of human COLO205 cells assessed as cell growth at 10^-5 M incubated for 48 hrs by sulforhodamine B assay; settings: COLO 205, 48 h, read-out: Activity; outline: as §1
[25] = Growth inhibition of human PC3 cells assessed as cell growth at 10^-7 M incubated for 48 hrs by sulforhodamine B assay; settings: PC-3, 48 h, read-out: Activity
[26] = Growth inhibition of human OVCAR3 cells assessed as cell growth at 10^-7 M incubated for 48 hrs by sulforhodamine B assay; settings: OVCAR-3, 48 h, read-out: Activity
[27] = tested on: T47D; assay: Growth inhibition of human T47D cells incubated for 48 hrs by sulforhodamine B assay; outline: as §2
[28] = Growth inhibition of human HCC2998 cells incubated for 48 hrs by sulforhodamine B assay; settings: HCC 2998, 48 h; outline: as §1
[29] = Growth inhibition of human OVCAR3 cells assessed as cell growth at 10^-4 M incubated for 48 hrs by sulforhodamine B assay; settings: OVCAR-3, 48 h, read-out: Activity

## Clc1ccc(-c2nc(Nc3ccc(-c4nc5ccccc5[nH]4)cc3)nc(N3CCOCC3)n2)cc1
[1]
  growth at 1 µM: 47%
[2]
  growth at 100 µM: -63%
[3]
  growth at 0.01 µM: 91%
[4]
  growth at 10 µM: -71.2%
[5]
  growth at 10 µM: -95.6%
[6]
  growth at 0.01 µM: 90%
[7]; read-out: GI50
  GI50: 1.75 µM
[7]; read-out: TGI
  TGI: 3.25 µM
[7]; read-out: pGI50 (converted)
  GI50: 1.74 µM
[7]; read-out: pTGI (converted)
  TGI: 3.24 µM
[8]; read-out: GI50
  GI50: 0.37 µM
[8]; read-out: TGI
  TGI: 1.48 µM
[8]; read-out: pGI50 (converted)
  GI50: 0.372 µM
[8]; read-out: pTGI (converted)
  TGI: 1.48 µM
[9]
  growth at 0.01 µM: 98%
[10]
  growth at 100 µM: 2%
[11]
  growth at 0.1 µM: 91%
[12]
  growth at 100 µM: -26%
[13]
  growth at 1 µM: 32%
[14]
  growth at 1 µM: 84%
[15]
  growth at 100 µM: -13%
[16]
  growth at 1 µM: 100%
[17]
  growth at 0.1 µM: 98%
[18]
  growth at 0.01 µM: 96%
[19]
  growth at 1 µM: 13%
[20]; read-out: GI50
  GI50: 0.516 µM
[20]; read-out: TGI
  TGI: 1.82 µM
[20]; read-out: pGI50 (converted)
  GI50: 0.513 µM
[20]; read-out: pTGI (converted)
  TGI: 1.82 µM
[21]
  growth at 0.1 µM: 102%
[22]; read-out: GI50
  GI50: 1.5 µM
[22]; read-out: TGI
  TGI: 3.19 µM
[22]; read-out: pGI50 (converted)
  GI50: 1.51 µM
[22]; read-out: pTGI (converted)
  TGI: 3.16 µM
[23]
  growth at 10 µM: -96%
[24]
  growth at 10 µM: -71%
[25]
  growth at 0.1 µM: 101%
[26]
  growth at 0.1 µM: 97%
[27]; read-out: GI50
  GI50: 0.376 µM
[27]; read-out: TGI
  TGI: 1.72 µM
[27]; read-out: pGI50 (converted)
  GI50: 0.38 µM
[27]; read-out: pTGI (converted)
  TGI: 1.74 µM
[28]; read-out: GI50
  GI50: 0.358 µM
[28]; read-out: pGI50 (converted)
  GI50: 0.355 µM
[29]
  growth at 100 µM: -71%
